Reference: paper PMC12977181 (Journal of natural products, 2025)
“Also recorded” adds a separate entry of the source. Like-named read-outs stand apart in the source and are kept apart here.

Assays:
breast cancer cell lines = details: cited from earlier work
HEK293 cells [1] = details: cited from earlier work
HEK293 cells [2] = assay: Cytotoxicity in HEK293 cells, resazurin reduction assay; format: cell-based; details: 24 h; for cell death at 30 μM: resazurin (Figure 7A); for LD50: 0.03-30 μM, logarithmic nonlinear regression curve (Figure 7B)
p-eIF2α = assay: Immunocytochemistry of p-eIF2α in primary mouse DRGs; format: cell-based; details: approximately 16 h, vs vehicle (0.01% DMSO)
Method in brief: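 Primary mouse DRG neurons were cultured overnight in Neurobasal A, then exposed for ~16 h to test compounds (30–1000 nM) or 0.01% DMSO. Cells were formalin-fixed, blocked in 10% goat serum with 0.1% Triton X-100, and immunostained for p-eIF2α (Alexa 555) and peripherin (Alexa 488) with DAPI. p-eIF2α was quantified as mean gray intensity in peripherin-positive neurons. One-way ANOVA with Tukey's test; mean ± SEM.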

[3] = system: hiPSC-derived nociceptors; assay: Multiwell microelectrode array; format: cell-based, human
[4] = system: primary mouse DRG neurons; assay: Functional calcium imaging in primary mouse DRG neurons; format: cell-based; details: 10 μM Ver E
Method in brief: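 DRGs from an 18-week-old male Nestin-Cre × Cre-dependent GCaMP6f mouse were digested with papain (15 IU/mL) plus collagenase (2.25 mg/mL) at 37 °C for 20 min and plated at 450,000–500,000 cells/mL in Neurobasal A. Imaging ran 24 h later with FITC optics. Maximum fluorescence was taken during direct 10 μM exposure and during SOCE, against 0.1% DMSO vehicle. Unpaired two-tailed t tests; SEM; n = cells.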

[5] = system: mice with neuropathic pain; details: through σ2R/TMEM97; cited from earlier work

## veraguamide C
Breast cancer cell lines
  cytotoxicity, in words: mild cytotoxicity
HEK293 cells [1]
  cytotoxicity, in words: nontoxic

## C[C@@H]1CC[C@@]2(OC1)O[C@H]1[C@@H](O)[C@H]3[C@@H]4CC[C@H]5C[C@@H](O[C@@H]6O[C@H](CO)[C@H](O[C@@H]7O[C@H](CO)[C@@H](O)[C@H](O[C@@H]8OC[C@@H](O)[C@H](O)[C@H]8O)[C@H]7O[C@@H]7O[C@H](CO)[C@H](O)[C@H](O[C@@H]8O[C@H](CO)[C@@H](O)[C@H](O)[C@H]8O)[C@H]7O)[C@H](O)[C@H]6O)[C@H](O)C[C@]5(C)[C@H]4CC[C@]3(C)[C@H]1[C@@H]2C [digitonin, reference compound]
HEK293 cells [2]
  cell death at 30 μM: 100%
HEK293 cells [2]; resazurin
  LD50: 9.68 µM

## C#CCCC[C@H]1OC(=O)[C@H](C(C)C)N(C)C(=O)[C@@H]2CCCN2C(=O)[C@H]([C@@H](C)CC)OC(=O)[C@H]([C@@H](C)CC)N(C)C(=O)[C@H]([C@@H](C)CC)NC(=O)[C@H]1C [Ver E, veraguamide E]
p-eIF2α; Ver E 100 nM
  p-eIF2α levels (mean gray intensity), in words: No observable differences
p-eIF2α; Ver E 1000 nM
  p-eIF2α levels (mean gray intensity), in words: No observable differences
[3]; 30 μM, 37 °C, 24-h time point
  neuronal activity at 24 h, in words: returning to baseline
[3]; 42 °C, Ver E vs vehicle (DMSO)
  effect on activity at 42 °C (heat ramp 37 to 42 °C), in words: no significant effect; also recorded: nonsignificant decrease
HEK293 cells [2]; 0.03 μM to 30 μM, resazurin
  cytotoxicity, in words: no evidence of cytotoxicity
HEK293 cells [2]
  cell death at 30 μM: no cytotoxicity
HEK293 cells [2]; resazurin
  LD50: no detectable LD50
[4]; 0.1% DMSO, max ΔF/F0, after reintroduction of extracellular Ca2+, vehicle mean = 2.126, no significant difference
  Maximum fluorescence during the SOCE response (mean): 1.929
[4]; compared to thapsigargin alone, P < 0.01
  DRG excitability during coapplication with thapsigargin, in words: significantly increased DRG excitability
[4]; upon reintroduction of extracellular Ca2+
  SOCE response, in words: no significant change

## OCCCN1CCC2CC1c1cc(-c3ccc(C(F)(F)F)cc3)ccc12 (stereo not shown) [FEM-1689, reference compound]
p-eIF2α; FEM-1689 30 nM
  p-eIF2α expression (mean gray intensity), in words: marked reduction
[5]
  analgesic effect, in words: drives analgesic responses
